Compound activity (PubChem BioAssay)
Only some compounds are listed: those with a hit (about 1.5% of all), similar ones and a draw of the others.
RAD54 inh – inhibitors of human RAD54 branch migration, primary screen, biochemical, fluorescence, single point | DNA repair and recombination protein RAD54-like (Homo sapiens), Q92698 | RAD54 Holliday junction branch migration, FAM/BHQ fluorescence | inhibition, % at 10.4 µM | hit rate 0.14% among 360,000;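 active = mean normalized replicate activity at least 40 and at least half of replicates scoring 40 or more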;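 also: 0% = median of neutral control wells and 100% = median of positive control wells; inhibitors cause a drop in the FAM fluorescence signal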
RAD52 inh – RAD52 DNA annealing inhibitors, primary screen, biochemical, FRET, single point, set 2. DNA repair protein RAD52 homolog (Homo sapiens), P43351. AID 651710, 2012. recombinant RAD52 DNA annealing, FRET fluorescence. inhibition, % at 18.7 µM. hit rate 0.46% among 360,000;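 active = every replicate showing at least 50% inhibition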
S100A4 MyoIIA – inhibitors of S100A4-myosin IIA peptide binding, primary screen, biochemical, fluorescence polarization, TAMRA-MyoIIA peptide; Protein S100-A4 (Homo sapiens), P26447; inhibition, % at 10.7 µM; hit rate 0.14% among 360,000; AID 652163, 2013;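 active = mean inhibition of at least 70% across replicates, with every replicate also reaching that level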
Target sequence (P26447 whole entry, looked up): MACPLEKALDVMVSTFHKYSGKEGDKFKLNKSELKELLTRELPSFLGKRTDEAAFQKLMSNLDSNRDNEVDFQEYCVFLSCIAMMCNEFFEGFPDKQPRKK
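Compound dosing: one dose per compound; test system: human S100A4 monomer with TAMRA-labelled myosin IIA peptide; probe or stimulus: TAMRA-labelled myosin IIA heavy-chain peptide probe, 5 nM; medium: HEPES buffer with Ca2+, pH 7.2; schedule: 5 min incubation before reading; benchmarks: neutral control DMSO, positive control TFP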
dFosB act – activators of delta FosB homodimer, primary screen, biochemical, fluorescence polarization, TAMRA-CDK5 oligo, single point; purified delta FosB; percent of positive-control signal above neutral wells; hit rate 0.99% among 340,000; activation, % at 25 µM;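 active = mean activation above about 17%, with every replicate also reaching it, limit read from the data, passing the limit was not always enough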
Target sequence (P13346 whole entry, looked up): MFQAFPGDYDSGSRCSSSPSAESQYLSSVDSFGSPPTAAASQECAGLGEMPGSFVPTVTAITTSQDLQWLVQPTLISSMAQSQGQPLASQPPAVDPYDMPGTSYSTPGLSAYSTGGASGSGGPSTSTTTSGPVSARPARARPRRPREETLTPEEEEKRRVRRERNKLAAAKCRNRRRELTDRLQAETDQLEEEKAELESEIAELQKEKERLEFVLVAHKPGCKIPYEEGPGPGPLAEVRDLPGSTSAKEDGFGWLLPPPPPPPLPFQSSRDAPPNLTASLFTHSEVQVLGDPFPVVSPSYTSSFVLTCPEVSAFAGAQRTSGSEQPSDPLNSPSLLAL
MLL AF4-AF9 inh – inhibitors of AF4 peptide binding to AF9, primary screen, biochemical, AlphaScreen, biotin-AF4 peptide, FLAG-AF9, single point | Protein AF-9 (Homo sapiens), P42568 | hit rate 0.47% among 350,000 | AID 651704, 2012 | inhibition, % at 10 µM;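 active = every replicate reaching a set inhibition limit, whatever the replicate mean, cut at about 25% in these data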;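 also: 0% = plate neutral control median and 100% = total signal loss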
* = called active by the depositor; i = inactive; / = no result given; ! = a repeat was not active.

SMILES	RAD54 inh	RAD52 inh	S100A4 MyoIIA	dFosB act	MLL AF4-AF9 inh
COc1ccc(C(=O)CSc2nnc(CNc3ccc(C)cc3C)o2)cc1	2	/	/	-1	/
COc1ccccc1NC(=O)Cn1ncc2c1-c1ccccc1OC2	11	-15	3	-7	1
O=c1cc(NCCCO)c2ccccc2o1	-2	/	/	1	/
CCN1CCN(C(=O)c2ccc3c(c2)N(Cc2ccccc2)C(=O)c2ccccc2S3=O)CC1 (stereo unspecified)	-12	2	-3	-6	49*
C[C@@H]1CN([C@@H](C)CO)C(=O)c2cc(NC(=O)Nc3ccc(C(F)(F)F)cc3)ccc2O[C@@H]1CN(C)C(=O)Nc1ccc(F)cc1	-3	-15	-16	/	4
CC(=O)N1[C@@H]2Cn3c(ccc(-c4ccccc4)c3=O)[C@H]1[C@@H](C(=O)N1CCCCC1)[C@@H]2CO	6	59*	2	/	0
COc1ccccc1C(=O)N1C[C@H]2[C@@H](c3ccccc31)[C@H](CO)N2C(=O)Cc1cccnc1	-13	-2	2	/	1
O=C(Nc1ccc(F)cc1)N1[C@@H]2CNC[C@H]1C2c1ccc(-c2ccccc2)cc1 (stereo partly specified)	/	55*!	3	/	3
COc1cc(OC)cc(C2=Cc3ccc(OC)cc3C(CC(C)=O)N2c2ccc(C#CC3(N)CCCCC3)cc2)c1 (stereo unspecified)	/	-11	-5	/	10
C[C@H]1CN([C@@H](C)CO)C(=O)c2cc(NC(=O)Nc3ccc(F)cc3)ccc2O[C@H]1CN(C)S(C)(=O)=O	0	9	-6	/	-4
Cc1cc(C)cc(NC(=O)CCn2c(=S)[nH]c3ccccc3c2=O)c1	1	-4	17	30*	1
Cc1nnc(N/N=C/c2cc(C)n(-c3ccc(F)cc3)c2C)n1N	/	19	-2	-8	54*
CO[C@@H]1CN(C)C(=O)c2cc(NC(C)=O)ccc2OC[C@H](C)N(C(=O)C2CCOCC2)C[C@@H]1C	-8	0	0	/	3
CC(=O)N1[C@@H](CO)[C@@H]2c3ccccc3N(C(=O)Nc3cc(F)ccc3F)C[C@@H]21	-25	-8	11	/	-1
O=S(=O)(c1ccc(F)cc1)N1C[C@@H]2[C@H](c3ccccc31)[C@H](CO)N2Cc1ccccc1Cl	-28	-291	1	/	1
COc1ccc(C)cc1NC(=O)Cn1c(=O)oc2ccccc21	-4	-10	-2	19*	-30
COCC(=O)Nc1ccc2c(c1)[C@@H]1C[C@H](CC(=O)NCc3cccc(F)c3)O[C@H](CO)[C@@H]1O2	7	-9	-11	/	0
O=C(c1ccccc1)N1CC2(C1)[C@@H](c1ccccc1)[C@@H](CO)N2Cc1ccccn1	/	-7	11	/	0
O=C(Nc1ccc(NC(=O)c2ccccn2)cc1)C(=O)Nc1ccc2c(c1)OCCO2	4	-16	7	19*	0
Cc1ccc(NC(=S)N(CCCN2CCCC2)Cc2cccn2Cc2ccc(Cl)cc2)cc1C	/	2	-5	32*	16
CC(C)CC#Cc1ccc([C@@H]2[C@H](CO)N3C(=O)CN(C(=O)c4cccc(F)c4)C[C@@H]23)cc1	/	16	15	/	-1
CCN(CC)CCNC(=O)c1[nH]c2ccc(OCc3ccccc3)cc2c1C	/	23	3	7	25*
Cc1noc(C)c1NC(=O)Nc1ccc2c(c1)C(=O)N([C@H](C)CO)C[C@H](C)[C@H](CN(C)C)OCCCC[C@H](C)O2	-1	1	-10	/	-2
CC1=C(C)C(=O)C(N2CCOCC2)=CC1=O	1	-20	-9	-5	1
CC(=O)Nc1ccc(Nc2ncnc(N)c2[N+](=O)[O-])cc1	/	-8	3	3	50*
SMILES	RAD54 inh	RAD52 inh	S100A4 MyoIIA	dFosB act	MLL AF4-AF9 inh
O=C(N/N=C/c1sc(N2CCOCC2)nc1-c1ccccc1)c1ccc(O)cc1	/	-22	-4	-20	18
O=C1C(NS(=O)(=O)c2cccs2)=C(N2CCN(Cc3ccccc3)CC2)C(=O)c2ccccc21	/	-3	-10	-11	54*
COc1cccc(S(=O)(=O)N[C@H]2CC[C@H](CC(=O)NCc3ccc(Cl)cc3)O[C@H]2CO)c1	-3	12	15	/	0
COc1cc(/C=N/NC(=O)c2cc3ccccc3cc2O)ccc1OCCN1CCCCC1	/	-12	-73	79*	20
O=C(C[C@H]1C[C@@H]2c3cc(NC(=O)c4ccc5c(c4)OCO5)ccc3O[C@@H]2[C@@H](CO)O1)NC1CCCCC1	4	12	0	/	4
O=C(Nc1cccc(Cl)c1)N[C@@H]1CC[C@H](CCNC(=O)C2CCC2)O[C@H]1CO	-6	6	-5	/	-10
CCN1C(=O)C2(SC(NC(C)=O)=NN2C(C)=O)c2cc(C)cc(C)c21 (stereo unspecified)	2	0	-2	4	50*
O=C1c2c(O)cccc2Cc2cccc(O)c21	-3	2	4	26*	5
Cc1nnc(Cl)c2nn(-c3ccccc3)c(C)c12	3	-31	-5	-3	6
C[C@@H]1CN([C@@H](C)CO)C(=O)Cc2cc(NC(=O)CCCN(C)C)ccc2O[C@@H]1CN(C)Cc1ccc(Oc2ccccc2)cc1	/	39	-1	/	28*
CN(C)C(=O)[C@@H]1[C@@H](CO)[C@@H]2Cn3c(ccc(-c4cccc(F)c4)c3=O)[C@@H]2N1C(=O)c1cnccn1	-1	-5	4	/	-6
COc1cccc2c1C(=O)c1c(O)c3c(c(O)c1C2=O)C[C@@](O)(C(=O)CO)C[C@@H]3OC1CC(N)C(O)C(C)O1 (stereo partly specified)	/	i	187*	-406	8
